Test results from publication PMC7967294 (ACS chemical neuroscience, 2020).

Assays:
GluN1/GluN2C [1] = target: T1, GluN1/GluN2C (Rattus norvegicus, UniProt P35439+Q00961); conditions: cited from earlier work
GluN1/GluN2B [2] = target: T2, GluN1/GluN2B (Rattus norvegicus, UniProt P35439+Q00960); conditions: cited from earlier work
[3] = test system: GluN2C- and GluN2D-containing NMDARs; assay: Two electrode voltage clamp recording, Xenopus oocytes, CIQ-sensitive subunits; format: cell-based, rat
GluN1/GluN2C [4] = target: T1, GluN1/GluN2C; assay: Two electrode voltage clamp recording, Xenopus oocytes; format: cell-based
Outline: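 Xenopus oocytes expressing GluN1/GluN2 (1:2 cRNA) were clamped at −40 mV at 23 °C, 2–5 days post-injection, with 30 μM glycine in all solutions. Test compound was applied at increasing concentrations during saturating 100 μM glutamate/30 μM glycine. […] Data came from 5–22 oocytes, 2–3 batches.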

GluN1/GluN2A [5] = target: T3, GluN1/GluN2A (Rattus norvegicus, UniProt P35439+Q00959); conditions: cited from earlier work
T3 sequence (Q00959 23-1464, other chains not shown): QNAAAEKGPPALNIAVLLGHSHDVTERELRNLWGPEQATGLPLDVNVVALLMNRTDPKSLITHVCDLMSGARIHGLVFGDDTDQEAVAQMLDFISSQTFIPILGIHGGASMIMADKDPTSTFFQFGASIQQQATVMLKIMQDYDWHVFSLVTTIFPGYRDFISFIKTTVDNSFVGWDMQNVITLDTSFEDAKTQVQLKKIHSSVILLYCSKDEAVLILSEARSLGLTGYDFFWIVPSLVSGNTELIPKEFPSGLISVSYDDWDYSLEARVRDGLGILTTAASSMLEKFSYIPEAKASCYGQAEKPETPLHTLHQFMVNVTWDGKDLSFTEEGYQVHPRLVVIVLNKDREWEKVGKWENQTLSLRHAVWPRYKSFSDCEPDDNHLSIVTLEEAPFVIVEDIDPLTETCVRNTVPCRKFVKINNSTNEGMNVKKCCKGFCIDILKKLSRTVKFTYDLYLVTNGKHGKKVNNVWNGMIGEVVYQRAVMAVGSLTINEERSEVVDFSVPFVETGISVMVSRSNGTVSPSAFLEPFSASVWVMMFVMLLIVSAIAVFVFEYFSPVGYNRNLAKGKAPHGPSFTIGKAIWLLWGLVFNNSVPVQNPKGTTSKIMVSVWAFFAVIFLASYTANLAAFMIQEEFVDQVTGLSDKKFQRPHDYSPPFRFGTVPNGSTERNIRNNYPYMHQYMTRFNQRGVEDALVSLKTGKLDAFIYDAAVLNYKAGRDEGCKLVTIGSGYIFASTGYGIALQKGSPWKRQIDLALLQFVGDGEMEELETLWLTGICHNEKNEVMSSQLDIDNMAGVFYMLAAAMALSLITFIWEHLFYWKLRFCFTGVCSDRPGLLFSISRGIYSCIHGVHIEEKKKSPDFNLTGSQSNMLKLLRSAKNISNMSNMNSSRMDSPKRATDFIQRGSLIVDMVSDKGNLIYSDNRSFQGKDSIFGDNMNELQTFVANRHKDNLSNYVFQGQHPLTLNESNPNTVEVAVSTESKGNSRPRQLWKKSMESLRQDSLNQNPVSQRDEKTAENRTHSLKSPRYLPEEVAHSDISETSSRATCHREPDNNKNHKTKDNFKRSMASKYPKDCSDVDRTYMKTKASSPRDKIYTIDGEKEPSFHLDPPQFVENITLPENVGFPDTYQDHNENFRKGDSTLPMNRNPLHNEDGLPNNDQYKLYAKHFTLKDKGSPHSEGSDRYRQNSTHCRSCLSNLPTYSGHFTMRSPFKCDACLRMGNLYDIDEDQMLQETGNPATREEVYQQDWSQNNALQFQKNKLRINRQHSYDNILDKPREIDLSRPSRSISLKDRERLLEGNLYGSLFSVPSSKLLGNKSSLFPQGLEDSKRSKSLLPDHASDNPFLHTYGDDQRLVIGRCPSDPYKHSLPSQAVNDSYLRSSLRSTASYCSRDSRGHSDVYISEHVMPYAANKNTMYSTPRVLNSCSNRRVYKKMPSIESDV

GluN1/GluN2B [6] = target: T2, GluN1/GluN2B; conditions: cited from earlier work; remark: listed apart in the source
GluN1/GluN2D [7] = target: T4, GluN1/GluN2D (Rattus norvegicus, UniProt P35439+Q62645); assay: Two electrode voltage clamp recording, Xenopus oocytes; format: cell-based
GluN1/GluN2D [8] = target: T4, GluN1/GluN2D; conditions: cited from earlier work
GluN1/GluN2A [9] = target: T3, GluN1/GluN2A; conditions: cited from earlier work; remark: listed apart in the source
GluN1/GluN2A [10] = target: T3, GluN1/GluN2A; assay: Two electrode voltage clamp recording, Xenopus oocytes; format: cell-based; conditions: read-out: response, % of control
Outline: (§1)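 Defolliculated stage V–VI Xenopus laevis oocytes were injected with GluN1 and GluN2 cRNA at a 1:2 ratio (0.2–10 ng total) and recorded 2–5 days later at 23 °C by two-electrode voltage clamp at −40 mV, with gravity-fed solutions. Currents evoked by 100 μM glutamate plus 30 μM glycine were measured with 100 μM test compound, as % of control; n = 6 oocytes.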

GluN1/GluN2B [11] = target: T2, GluN1/GluN2B; assay: as above; format: cell-based; conditions: read-out: response, % of control
Outline: as §1

[12] = saturating glutamate and glycine, oocytes

T1 sequence (Q00961 20-1237, other chains not shown): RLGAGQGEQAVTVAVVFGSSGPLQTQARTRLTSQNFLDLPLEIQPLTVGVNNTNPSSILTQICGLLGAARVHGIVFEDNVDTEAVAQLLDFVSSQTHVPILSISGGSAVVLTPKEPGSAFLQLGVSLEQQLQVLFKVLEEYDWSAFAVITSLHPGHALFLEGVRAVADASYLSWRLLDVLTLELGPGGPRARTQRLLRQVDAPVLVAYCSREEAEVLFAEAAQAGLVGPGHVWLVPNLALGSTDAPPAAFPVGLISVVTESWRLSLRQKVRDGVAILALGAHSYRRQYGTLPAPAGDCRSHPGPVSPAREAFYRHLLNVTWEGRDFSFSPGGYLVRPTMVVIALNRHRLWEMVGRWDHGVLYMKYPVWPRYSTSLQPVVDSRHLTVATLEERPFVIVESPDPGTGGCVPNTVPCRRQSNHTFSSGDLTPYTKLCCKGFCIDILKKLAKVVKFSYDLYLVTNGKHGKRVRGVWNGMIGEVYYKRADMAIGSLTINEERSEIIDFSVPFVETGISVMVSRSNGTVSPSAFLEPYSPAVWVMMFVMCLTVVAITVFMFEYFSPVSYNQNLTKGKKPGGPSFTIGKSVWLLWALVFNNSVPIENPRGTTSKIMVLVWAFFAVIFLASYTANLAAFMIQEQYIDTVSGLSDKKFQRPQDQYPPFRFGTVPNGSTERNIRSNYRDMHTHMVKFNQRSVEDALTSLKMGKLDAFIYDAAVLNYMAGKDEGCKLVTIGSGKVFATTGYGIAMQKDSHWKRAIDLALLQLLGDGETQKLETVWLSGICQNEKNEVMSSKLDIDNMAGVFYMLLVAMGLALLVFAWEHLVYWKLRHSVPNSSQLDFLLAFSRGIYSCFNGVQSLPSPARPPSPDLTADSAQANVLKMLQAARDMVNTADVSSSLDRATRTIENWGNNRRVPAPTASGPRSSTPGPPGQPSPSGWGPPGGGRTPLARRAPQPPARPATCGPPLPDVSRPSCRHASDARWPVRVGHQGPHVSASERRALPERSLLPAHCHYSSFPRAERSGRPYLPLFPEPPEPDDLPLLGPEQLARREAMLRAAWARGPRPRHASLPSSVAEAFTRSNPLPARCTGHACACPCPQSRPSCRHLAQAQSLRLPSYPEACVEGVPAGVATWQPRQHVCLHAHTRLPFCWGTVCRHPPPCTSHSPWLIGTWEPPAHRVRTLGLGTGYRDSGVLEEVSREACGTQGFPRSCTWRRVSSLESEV
T2 sequence (Q00960 27-1482, other chains not shown): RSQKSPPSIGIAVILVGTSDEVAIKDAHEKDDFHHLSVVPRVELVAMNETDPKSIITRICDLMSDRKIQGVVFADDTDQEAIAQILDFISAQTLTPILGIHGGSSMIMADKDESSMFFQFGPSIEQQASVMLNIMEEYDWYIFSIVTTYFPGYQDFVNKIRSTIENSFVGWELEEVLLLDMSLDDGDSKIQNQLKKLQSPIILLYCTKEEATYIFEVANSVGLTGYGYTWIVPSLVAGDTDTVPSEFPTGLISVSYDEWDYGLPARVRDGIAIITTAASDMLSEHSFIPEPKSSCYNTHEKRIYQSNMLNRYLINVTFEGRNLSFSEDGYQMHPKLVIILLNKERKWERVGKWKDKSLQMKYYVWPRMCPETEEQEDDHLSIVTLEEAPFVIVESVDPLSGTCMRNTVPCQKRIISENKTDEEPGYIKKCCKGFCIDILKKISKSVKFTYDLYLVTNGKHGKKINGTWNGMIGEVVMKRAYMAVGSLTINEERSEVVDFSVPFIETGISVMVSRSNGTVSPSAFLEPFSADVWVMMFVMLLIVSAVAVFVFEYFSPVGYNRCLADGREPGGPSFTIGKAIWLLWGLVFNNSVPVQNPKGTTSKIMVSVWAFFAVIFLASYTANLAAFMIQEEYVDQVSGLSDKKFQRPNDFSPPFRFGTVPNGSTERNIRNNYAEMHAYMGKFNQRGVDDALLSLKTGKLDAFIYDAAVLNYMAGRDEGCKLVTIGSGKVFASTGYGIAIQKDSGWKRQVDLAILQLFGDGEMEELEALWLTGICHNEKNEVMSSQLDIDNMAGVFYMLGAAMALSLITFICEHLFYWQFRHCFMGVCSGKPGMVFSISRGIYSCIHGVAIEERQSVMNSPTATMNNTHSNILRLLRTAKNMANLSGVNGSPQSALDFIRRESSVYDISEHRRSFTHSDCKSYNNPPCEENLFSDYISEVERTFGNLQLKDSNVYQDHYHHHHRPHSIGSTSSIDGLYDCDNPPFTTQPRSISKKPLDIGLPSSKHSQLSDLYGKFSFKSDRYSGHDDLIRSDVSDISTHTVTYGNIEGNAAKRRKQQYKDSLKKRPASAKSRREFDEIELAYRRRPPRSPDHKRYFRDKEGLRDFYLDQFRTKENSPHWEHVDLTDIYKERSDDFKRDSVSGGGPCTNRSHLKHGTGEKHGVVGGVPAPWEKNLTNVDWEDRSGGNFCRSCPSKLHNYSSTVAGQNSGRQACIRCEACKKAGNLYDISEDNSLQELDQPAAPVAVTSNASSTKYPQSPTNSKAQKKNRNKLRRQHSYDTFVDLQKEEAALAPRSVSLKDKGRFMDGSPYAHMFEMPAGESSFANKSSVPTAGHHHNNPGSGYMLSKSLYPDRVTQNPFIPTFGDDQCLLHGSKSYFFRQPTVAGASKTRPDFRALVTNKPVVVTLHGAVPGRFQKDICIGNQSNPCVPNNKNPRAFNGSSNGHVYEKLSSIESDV

Compound | effect on the deactivation time course following glutamate removal (GluN1/GluN2C [1]) | effect at low agonist concentrations (GluN1/GluN2B [2]) | enhancement of the response at EC30 glutamate and glycine ([3]; EC30 concentrations of glutamate and glycine) [fold] | enhancement of the response to maximally effective glutamate and glycine ([3]; maximally effective agonist) [fold] | potentiation, % of control (GluN1/GluN2C [4]; [12]) | effect on the deactivation time course following glutamate removal (GluN1/GluN2A [5]) | effect on the deactivation time course following glutamate removal (GluN1/GluN2B [6]) | potentiation, % of control (GluN1/GluN2D [7]; [12]) | effect on the deactivation time course following glutamate removal (GluN1/GluN2D [8]) | effect at low agonist concentrations (GluN1/GluN2A [9]) | remaining activity at 100 µM (GluN1/GluN2A [10]) [%] | IC50 (GluN1/GluN2C [4]) [µM] | IC50 (GluN1/GluN2D [7]) [µM] | remaining activity at 100 µM (GluN1/GluN2B [11]) [%]
COc1ccc(OCC2c3cc(OC)c(OC)cc3CCN2C(=O)c2cccc(Cl)c2)cc1 (single isomer, unassigned; (+)) [CIQ, (+)-(3-chlorophenyl)(6,7-dimethoxy-1-((4-methoxyphenoxy)methyl)-3,4-dihydroisoquinolin-2(1H)-yl)methanone] | modest effects | no effect | ≤ 5 | 2 | 340% ± 27% | no detectable effect | no detectable effect | 281% ± 10% | no detectable effect | no effect | – | – | – | –
CNC(=O)N1N=C(c2ccc(N)cc2)c2cc3c(cc2CC1C)OCO3 (centres unmarked) [GYKI 53655] | – | – | – | – | – | – | – | – | – | – | 104 | 143 | 133 | 107
